A value given as a limit tells only on which side of the number the result lay.

Series [1] has as its system BaF3. As to the kind of experiment: Induction of cell cycle arrest in mouse BaF3 cells harbouring JAK2 […] mutant assessed as accumulation of cells at S phase at 0.5 nM incubated for 24 hrs by propidium iodide staining based flow cytometry analysis (reference value: 33.80 %). The class given is functional. On the technique in general: A flow cytometer gives signals particle by particle.

The test system of series [2] is BaF3. As to the kind of experiment: Induction of cell cycle arrest in mouse BaF3 cells harbouring JAK2 […] mutant assessed as accumulation of cells at S phase at 2 nM incubated for 24 hrs by propidium iodide staining based flow cytometry analysis (reference value: 33.80 %). The class given is functional.
The subject of series [3] is BaF3. As to the kind of experiment: Induction of apoptosis in mouse BaF3 cells harbouring JAK2 V617F mutant assessed as early apoptotic cells at 40 nM incubated for 24 hrs by Annexin V / propidium iodide staining based flow cytometry analysis (reference value: 14.4 %). The class given is functional. In a few lines:
(§1)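 Ba/F3 JAK2V617F cells exposed to compound at 20, 40, 80, 160 and 320 nM, then analysed for apoptosis by flow cytometry. Significance vs control by Dunnett's t test.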

Series [4] deals with T1, Receptor-type tyrosine-protein kinase FLT3 (Homo sapiens, UniProt P36888).
T1 sequence (P36888 whole entry): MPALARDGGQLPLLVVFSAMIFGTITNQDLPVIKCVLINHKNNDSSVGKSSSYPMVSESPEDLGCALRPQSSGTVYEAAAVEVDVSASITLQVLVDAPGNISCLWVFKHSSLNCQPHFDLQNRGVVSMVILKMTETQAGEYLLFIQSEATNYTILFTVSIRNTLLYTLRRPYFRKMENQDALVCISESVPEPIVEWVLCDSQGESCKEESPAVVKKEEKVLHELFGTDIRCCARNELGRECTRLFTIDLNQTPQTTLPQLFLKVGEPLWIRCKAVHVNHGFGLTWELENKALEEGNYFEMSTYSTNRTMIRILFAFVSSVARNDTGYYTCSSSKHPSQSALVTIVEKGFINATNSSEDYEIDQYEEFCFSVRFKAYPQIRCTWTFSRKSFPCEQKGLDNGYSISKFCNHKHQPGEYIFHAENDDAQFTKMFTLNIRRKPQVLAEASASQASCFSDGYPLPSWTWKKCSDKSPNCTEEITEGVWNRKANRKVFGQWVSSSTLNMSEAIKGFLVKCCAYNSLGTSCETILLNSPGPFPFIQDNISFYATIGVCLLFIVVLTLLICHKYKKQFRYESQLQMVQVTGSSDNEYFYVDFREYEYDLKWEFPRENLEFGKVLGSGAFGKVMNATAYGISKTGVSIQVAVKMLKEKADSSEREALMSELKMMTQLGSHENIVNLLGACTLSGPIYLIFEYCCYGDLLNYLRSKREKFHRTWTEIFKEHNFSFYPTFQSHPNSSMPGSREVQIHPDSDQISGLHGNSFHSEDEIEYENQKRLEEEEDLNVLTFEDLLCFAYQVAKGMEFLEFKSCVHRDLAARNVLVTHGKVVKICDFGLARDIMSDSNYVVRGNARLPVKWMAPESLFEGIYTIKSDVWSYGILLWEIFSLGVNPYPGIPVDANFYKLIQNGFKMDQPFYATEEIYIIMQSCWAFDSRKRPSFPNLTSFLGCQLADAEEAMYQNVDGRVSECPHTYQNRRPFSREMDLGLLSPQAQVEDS
The series is described as follows: Inhibition of FLT3 (unknown origin) in presence of Mg/ATP mixture by [gamma p33]-ATP based radiometric assay. In a few lines: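 IC50 values determined by Eurofins Discovery.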

Series [5] deals with BaF3. The series is described as follows: Induction of cell cycle arrest in mouse BaF3 cells harbouring JAK2 […] mutant assessed as accumulation of cells at G0/G1 phase at 2 nM incubated for 24 hrs by propidium iodide staining based flow cytometry analysis (reference value: 56.85 %). The class given is functional.
Series [6] concerns BaF3. As to the kind of experiment: Induction of cell cycle arrest in mouse BaF3 cells harbouring JAK2 […] mutant assessed as accumulation of cells at G0/G1 phase at 8 nM incubated for 24 hrs by propidium iodide staining based flow cytometry analysis (reference value: 56.85 %). The class given is functional.
The subject of series [7] is BaF3. As to the kind of experiment: Induction of cell cycle arrest in mouse BaF3 cells harbouring JAK2 […] mutant assessed as accumulation of cells at G0/G1 phase at 0.5 nM incubated for 24 hrs by propidium iodide staining based flow cytometry analysis (reference value: 56.85 %). The class given is functional.
For series [8], the target named is Tyrosine-protein kinase JAK2 (Homo sapiens, UniProt O60674, V617F). As to the kind of experiment: Inhibition of JAK2 V617F mutant in human SET2 cells. The class given is cell-based. The procedure, abridged:
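Cell proliferation assay. IC50 is the concentration that inhibits proliferation by 50%, taken from dose–response curves. Mean ± SEM of at least three independent experiments.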

A short description of series [9]: Metabolic stability in human liver microsomes assessed as half life. The class given is ADME, Microsome. For orientation: Microsomes from liver hold many membrane-bound enzymes, among them those of drug oxidation.
Series [10] has as its system BaF3. As to the kind of experiment: Induction of apoptosis in mouse BaF3 cells harbouring JAK2 V617F mutant assessed as early apoptotic cells at 80 nM incubated for 24 hrs by Annexin V / propidium iodide staining based flow cytometry analysis (reference value: 14.4 %). It is filed as functional. The procedure, abridged:
as §1

Series [11] has as its system BaF3. As to the kind of experiment: Induction of apoptosis in mouse BaF3 cells harbouring JAK2 V617F mutant assessed as necrotic cells at 40 nM incubated for 24 hrs by Annexin V / propidium iodide staining based flow cytometry analysis (reference value: 0.64 %). The class given is functional. In a few lines: as §1
For series [12], the system named is BaF3. The series is described as follows: Induction of apoptosis in mouse BaF3 cells harbouring JAK2 V617F mutant assessed as necrotic cells at 80 nM incubated for 24 hrs by Annexin V / propidium iodide staining based flow cytometry analysis (reference value: 0.64 %). It is filed as functional. The procedure, abridged: as §1
In series [13] the test system is BaF3. The series is described as follows: Induction of apoptosis in mouse BaF3 cells harbouring JAK2 V617F mutant assessed as viable cells at 160 nM incubated for 24 hrs by Annexin V / propidium iodide staining based flow cytometry analysis (reference value: 72.8 %). The class given is functional. The following applies: read-out: Activity. The procedure, abridged:
as §1

For series [14], the system named is BaF3. As to the kind of experiment: Induction of cell cycle arrest in mouse BaF3 cells harbouring JAK2 […] mutant assessed as accumulation of cells at S phase at 4 nM incubated for 24 hrs by propidium iodide staining based flow cytometry analysis (reference value: 33.80 %). The class given is functional.
The subject of series [15] is BaF3. The series is described as follows: Induction of apoptosis in mouse BaF3 cells harbouring JAK2 V617F mutant assessed as late apoptotic cells at 80 nM incubated for 24 hrs by Annexin V / propidium iodide staining based flow cytometry analysis (reference value: 12.2 %). It is filed as functional. The procedure, abridged: as §1
Series [16] deals with BaF3. The series is described as follows: Induction of apoptosis in mouse BaF3 cells harbouring JAK2 V617F mutant assessed as necrotic cells at 20 nM incubated for 24 hrs by Annexin V / propidium iodide staining based flow cytometry analysis (reference value: 0.64 %). It is filed as functional. In a few lines:
as §1

In series [17] the test system is BaF3. As to the kind of experiment: Induction of cell cycle arrest in mouse BaF3 cells harbouring JAK2 […] mutant assessed as accumulation of cells at G2/M phase at 16 nM incubated for 24 hrs by propidium iodide staining based flow cytometry analysis (reference value: 9.34 %). The class given is functional.
The subject of series [18] is BaF3. The series is described as follows: Induction of apoptosis in mouse BaF3 cells harbouring JAK2 V617F mutant assessed as late apoptotic cells at 160 nM incubated for 24 hrs by Annexin V / propidium iodide staining based flow cytometry analysis (reference value: 12.2 %). The class given is functional. In a few lines:
as §1

Series [19] can be described thus: Selectivity ratio of IC50 for TYK2 (unknown origin) to IC50 for JAK2 (unknown origin).

Sequence of Tyrosine-protein kinase JAK2 (O60674 whole entry V617F): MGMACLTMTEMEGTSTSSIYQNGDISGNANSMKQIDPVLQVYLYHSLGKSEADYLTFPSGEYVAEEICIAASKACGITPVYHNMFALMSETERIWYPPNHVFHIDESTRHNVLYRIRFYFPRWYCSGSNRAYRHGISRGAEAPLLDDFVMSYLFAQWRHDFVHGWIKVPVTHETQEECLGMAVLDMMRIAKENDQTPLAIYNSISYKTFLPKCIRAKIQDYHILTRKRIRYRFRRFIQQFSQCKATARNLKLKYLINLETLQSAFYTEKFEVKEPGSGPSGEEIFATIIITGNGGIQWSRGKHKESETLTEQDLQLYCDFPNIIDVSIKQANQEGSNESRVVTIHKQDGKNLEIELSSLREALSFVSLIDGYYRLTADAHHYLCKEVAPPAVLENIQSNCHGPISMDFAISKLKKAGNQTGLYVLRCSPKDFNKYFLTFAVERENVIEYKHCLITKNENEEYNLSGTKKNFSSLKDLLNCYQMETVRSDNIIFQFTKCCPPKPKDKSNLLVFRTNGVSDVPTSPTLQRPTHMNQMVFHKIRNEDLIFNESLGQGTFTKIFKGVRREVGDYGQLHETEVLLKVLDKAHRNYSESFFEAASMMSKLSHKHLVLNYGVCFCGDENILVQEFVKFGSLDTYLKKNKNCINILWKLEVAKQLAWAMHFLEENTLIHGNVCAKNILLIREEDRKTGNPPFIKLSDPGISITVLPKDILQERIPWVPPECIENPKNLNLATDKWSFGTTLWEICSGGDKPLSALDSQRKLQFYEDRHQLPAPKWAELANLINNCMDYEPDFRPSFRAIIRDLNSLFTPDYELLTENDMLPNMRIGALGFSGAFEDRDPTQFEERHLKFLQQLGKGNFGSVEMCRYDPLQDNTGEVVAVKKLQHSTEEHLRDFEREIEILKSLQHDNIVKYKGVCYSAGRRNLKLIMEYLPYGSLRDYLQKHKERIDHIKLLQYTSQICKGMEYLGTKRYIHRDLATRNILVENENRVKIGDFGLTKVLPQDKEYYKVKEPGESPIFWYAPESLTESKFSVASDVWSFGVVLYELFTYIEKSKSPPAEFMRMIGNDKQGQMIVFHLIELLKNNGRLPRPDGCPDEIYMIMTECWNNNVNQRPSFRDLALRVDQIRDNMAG

As usually defined, the IC50 is the concentration that inhibits the measured activity by half. Broadly, the half-life is the time in which the quantity being followed falls by half. `Cc1cnc(Nc2ccc3c(c2)CCN(C(=O)/C=C/CN(C)C)C3)nc1-c1cnn(C(C)C)c1`: the Activity is recorded as 34.4% in the series with BaF3 [1]; 27.94% in the series with BaF3 [2]; 22.4% with BaF3 [3]; 56.54% with BaF3 [5]; 58.82% with BaF3 [6]; 55.96% in the series on BaF3 [7]. Also, the Activity with BaF3 [10] is 33.2%; with BaF3 [11], 0.89%; with BaF3 [12] it was 2.64%; with BaF3 [14], 33.33%; in the series with BaF3 [15], 25.4%; in the series with BaF3 [16], 1.04%. For the same molecule, the Activity was 8.95% with BaF3 [17] and 30.7% with BaF3 [18]. The values for the IC50 in [4] and in [8] were 62 nM and 475 nM, respectively. Also, the half-life in series [9] amounted to 54.6 min. The viability at 0.16 µM in the series with BaF3 [13] was determined as 19.4%. Moreover, the Ratio IC50 in series [19] was 25.

Regarding `C=CS(=O)(=O)NCc1ccc(Nc2ncc(C)c(-c3cnn(C(C)C)c3)n2)cc1`, the Activity in the series with BaF3 [1] is 31.74%; with BaF3 [2] it was 30.58%; in the series on BaF3 [3] it was 26.4%; in the series with BaF3 [5], 61.14%; with BaF3 [6] it was 63.86%; in the series with BaF3 [7], 59.23%. The Activity in the series with BaF3 [10] is on record as 35.7%; in the series on BaF3 [11] it was 3.27%; with BaF3 [12] it was 3.39%; in the series on BaF3 [14], 29.44%; in the series on BaF3 [15] it was 38.7%; in the series with BaF3 [16] it was 1.61%. The Activity was determined as 9.93% in the series with BaF3 [17] and 35.8% with BaF3 [18]. Besides, the results for the IC50 in [4] and in series [8] were 467 nM and 44.3 nM, respectively. In addition, the half-life in series [9] was greater than 120 min. The viability at 0.16 µM in the series with BaF3 [13] stood at 22.9%. For the same molecule, the Ratio IC50 in [19] worked out at 41.2.

For the origin of these results see ChEMBL document CHEMBL5325511, “Discovery of N-(4-(Aminomethyl)phenyl)-5-methylpyrimidin-2-amine Derivatives as Potent and Selective JAK2 Inhibitors” (ACS Med Chem Lett, 2023).
